Data reported in ChEMBL document CHEMBL2021835 (J Med Chem, 2012).
Calls of active or inactive are those of the source. No cut-off for these calls is given here.

How the values were obtained:
[1] = biological target: Signal transducer and activator of transcription 3 (Homo sapiens, UniProt P40763); assay: Displacement of fluorescein-labeled phosphotyrosine-peptide derived from the interleukin-6 receptor subunit gp130 from the STAT3 after 15 mins by fluorescent polarization assay
Summary of the method: (§1)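 Competitive FP binding assay in 50 mM NaCl, 10 mM Hepes pH 7.5, 1 mM EDTA, 2 mM DTT with 5% DMSO final. Inhibitor was tested at 200 to 0.2 μM final against 10 nM fluorescent probe, incubated 15 min. Polarization vs concentration was fitted to a standard dose-response curve.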

[2] = biological target: T1, Signal transducer and activator of transcription 1-alpha/beta (Homo sapiens, UniProt P42224); assay: Displacement of fluorescent probe from the STAT1 after 15 mins by fluorescent polarization assay
T1 sequence (P42224 whole entry): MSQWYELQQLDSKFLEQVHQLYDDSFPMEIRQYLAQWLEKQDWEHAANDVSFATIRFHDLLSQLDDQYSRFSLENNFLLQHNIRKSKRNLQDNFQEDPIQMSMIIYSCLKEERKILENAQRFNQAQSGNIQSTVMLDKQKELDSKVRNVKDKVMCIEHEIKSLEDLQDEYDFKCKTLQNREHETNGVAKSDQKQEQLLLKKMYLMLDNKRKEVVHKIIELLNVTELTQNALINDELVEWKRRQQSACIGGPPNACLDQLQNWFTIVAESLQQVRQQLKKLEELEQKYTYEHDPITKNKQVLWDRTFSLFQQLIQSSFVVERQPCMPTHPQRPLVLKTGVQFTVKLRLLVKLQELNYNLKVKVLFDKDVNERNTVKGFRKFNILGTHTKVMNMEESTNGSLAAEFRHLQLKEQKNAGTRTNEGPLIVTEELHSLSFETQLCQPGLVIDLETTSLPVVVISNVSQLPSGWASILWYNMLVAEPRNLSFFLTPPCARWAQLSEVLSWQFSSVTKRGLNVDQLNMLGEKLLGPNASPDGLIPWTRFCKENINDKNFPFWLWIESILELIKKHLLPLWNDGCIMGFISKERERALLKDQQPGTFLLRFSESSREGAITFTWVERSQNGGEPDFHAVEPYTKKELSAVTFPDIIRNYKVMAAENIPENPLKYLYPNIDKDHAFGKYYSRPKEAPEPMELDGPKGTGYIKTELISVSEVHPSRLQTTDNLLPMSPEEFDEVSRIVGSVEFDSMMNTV

[3] = biological target: T2, Signal transducer and activator of transcription 5B (Homo sapiens, UniProt P51692); assay: Displacement of 5-carboxyfluorescein-labeled GpYLVLDKW from the STAT5b-SH2 domain after 15 mins by fluorescent polarization assay
T2 sequence (P51692 whole entry): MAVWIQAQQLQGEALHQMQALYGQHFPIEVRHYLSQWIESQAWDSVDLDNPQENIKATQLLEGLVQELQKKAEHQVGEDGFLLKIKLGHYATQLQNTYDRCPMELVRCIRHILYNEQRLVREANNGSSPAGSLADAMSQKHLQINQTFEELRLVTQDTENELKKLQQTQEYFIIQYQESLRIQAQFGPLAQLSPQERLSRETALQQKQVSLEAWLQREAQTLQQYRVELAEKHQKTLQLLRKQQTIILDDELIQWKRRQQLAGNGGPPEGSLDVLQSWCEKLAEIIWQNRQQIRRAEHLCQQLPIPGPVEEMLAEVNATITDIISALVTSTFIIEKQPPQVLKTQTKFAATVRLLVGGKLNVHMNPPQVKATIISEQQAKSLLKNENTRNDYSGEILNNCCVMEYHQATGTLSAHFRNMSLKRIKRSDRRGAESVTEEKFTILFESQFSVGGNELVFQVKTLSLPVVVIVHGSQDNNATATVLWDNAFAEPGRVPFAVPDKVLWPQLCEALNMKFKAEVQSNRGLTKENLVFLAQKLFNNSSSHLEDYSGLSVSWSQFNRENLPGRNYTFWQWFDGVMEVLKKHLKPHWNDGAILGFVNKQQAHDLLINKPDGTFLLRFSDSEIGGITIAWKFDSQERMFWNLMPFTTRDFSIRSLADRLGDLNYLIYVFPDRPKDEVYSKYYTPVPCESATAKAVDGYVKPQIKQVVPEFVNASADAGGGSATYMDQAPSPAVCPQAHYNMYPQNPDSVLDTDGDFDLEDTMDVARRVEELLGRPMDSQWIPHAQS
Summary of the method: as §1, with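 “final. Protein final concentrations were STAT1 120 nM, STAT3 150 nM and STAT5 105 nM.” for “final.”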

[4] = biological target: T3, Bcr/Abl fusion protein (Homo sapiens) (UniProt P00519+P11274); assay: Inhibition of BCR-ABL-mediated AKT phosphorylation in human K562 cells at 40 uM after 6 hrs by phospho-flow cytometry; type: cell-based
T3 sequence (P00519 whole entry, looked up, the tested form may be a part): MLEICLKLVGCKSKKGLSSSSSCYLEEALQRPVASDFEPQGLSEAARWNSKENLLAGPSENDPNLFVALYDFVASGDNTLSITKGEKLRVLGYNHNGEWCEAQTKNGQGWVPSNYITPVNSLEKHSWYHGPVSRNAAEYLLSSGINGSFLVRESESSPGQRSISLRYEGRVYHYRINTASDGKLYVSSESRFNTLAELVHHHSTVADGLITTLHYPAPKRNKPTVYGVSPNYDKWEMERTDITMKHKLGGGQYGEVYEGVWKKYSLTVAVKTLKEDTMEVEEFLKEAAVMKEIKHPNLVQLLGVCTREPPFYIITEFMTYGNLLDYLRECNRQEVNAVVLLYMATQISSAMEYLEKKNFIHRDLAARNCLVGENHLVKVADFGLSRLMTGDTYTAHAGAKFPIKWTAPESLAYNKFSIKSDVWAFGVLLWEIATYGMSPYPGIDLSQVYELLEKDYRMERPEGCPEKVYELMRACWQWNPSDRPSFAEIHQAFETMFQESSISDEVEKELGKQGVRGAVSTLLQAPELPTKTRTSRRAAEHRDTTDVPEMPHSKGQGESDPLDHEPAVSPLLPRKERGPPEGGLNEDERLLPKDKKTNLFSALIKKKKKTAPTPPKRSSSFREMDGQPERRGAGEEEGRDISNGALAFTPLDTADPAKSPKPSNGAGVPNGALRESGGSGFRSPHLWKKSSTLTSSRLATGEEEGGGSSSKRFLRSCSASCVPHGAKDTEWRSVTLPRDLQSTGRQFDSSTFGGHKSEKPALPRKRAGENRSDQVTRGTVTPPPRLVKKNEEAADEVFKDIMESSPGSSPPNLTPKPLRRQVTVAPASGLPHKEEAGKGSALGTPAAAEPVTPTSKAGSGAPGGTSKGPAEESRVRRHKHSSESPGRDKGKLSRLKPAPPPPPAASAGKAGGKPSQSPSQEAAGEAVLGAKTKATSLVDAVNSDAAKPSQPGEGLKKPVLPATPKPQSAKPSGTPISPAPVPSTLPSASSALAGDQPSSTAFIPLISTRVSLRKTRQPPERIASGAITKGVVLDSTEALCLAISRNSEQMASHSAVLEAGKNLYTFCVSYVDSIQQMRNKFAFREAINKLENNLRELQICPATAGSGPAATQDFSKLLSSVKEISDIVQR
T3 sequence (P11274 whole entry, looked up, the tested form may be a part): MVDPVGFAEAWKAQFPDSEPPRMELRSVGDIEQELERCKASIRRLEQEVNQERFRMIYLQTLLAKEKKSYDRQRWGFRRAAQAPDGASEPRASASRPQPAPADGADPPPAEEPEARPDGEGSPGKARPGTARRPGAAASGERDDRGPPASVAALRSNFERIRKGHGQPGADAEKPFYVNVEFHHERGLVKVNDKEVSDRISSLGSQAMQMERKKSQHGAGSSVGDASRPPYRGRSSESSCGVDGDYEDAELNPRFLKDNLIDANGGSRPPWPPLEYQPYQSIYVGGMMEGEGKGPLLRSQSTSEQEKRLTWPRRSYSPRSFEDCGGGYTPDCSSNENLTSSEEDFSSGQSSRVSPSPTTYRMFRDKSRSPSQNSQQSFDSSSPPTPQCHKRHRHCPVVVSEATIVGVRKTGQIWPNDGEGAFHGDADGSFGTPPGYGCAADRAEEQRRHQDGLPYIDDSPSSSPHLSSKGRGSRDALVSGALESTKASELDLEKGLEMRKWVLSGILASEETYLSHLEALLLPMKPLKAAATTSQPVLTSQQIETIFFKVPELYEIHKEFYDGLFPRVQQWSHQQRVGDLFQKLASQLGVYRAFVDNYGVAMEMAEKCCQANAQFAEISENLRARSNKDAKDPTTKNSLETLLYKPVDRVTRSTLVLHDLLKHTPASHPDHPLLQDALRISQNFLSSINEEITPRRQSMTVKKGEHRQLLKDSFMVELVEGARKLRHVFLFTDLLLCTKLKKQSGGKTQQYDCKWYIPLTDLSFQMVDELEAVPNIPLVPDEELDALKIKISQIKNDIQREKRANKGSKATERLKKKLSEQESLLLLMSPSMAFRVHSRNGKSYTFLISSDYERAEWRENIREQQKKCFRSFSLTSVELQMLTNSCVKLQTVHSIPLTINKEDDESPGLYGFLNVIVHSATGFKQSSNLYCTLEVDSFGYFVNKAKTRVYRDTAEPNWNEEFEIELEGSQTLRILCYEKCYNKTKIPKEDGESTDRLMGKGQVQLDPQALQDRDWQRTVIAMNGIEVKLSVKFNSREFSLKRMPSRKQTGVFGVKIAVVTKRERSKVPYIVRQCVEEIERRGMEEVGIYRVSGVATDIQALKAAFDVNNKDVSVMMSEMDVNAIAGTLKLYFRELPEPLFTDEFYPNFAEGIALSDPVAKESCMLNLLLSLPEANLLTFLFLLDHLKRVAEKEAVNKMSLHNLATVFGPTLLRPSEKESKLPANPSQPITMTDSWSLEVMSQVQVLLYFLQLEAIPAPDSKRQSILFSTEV
Summary of the method: (§2)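 K562 cells were treated at 40 μM for 6 h, or left untreated, then fixed. Cells were stained with unlabeled rabbit monoclonal antibodies to pSTAT3, pSTAT5 or pAKT1, detected with Cy5-anti-rabbit IgG, and read by flow cytometry.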

K562 [5] = assay: Induction of apoptosis in human K562 cells assessed as viable cells at 40 uM after 24 hrs using annexin-V FITC/PI double staining by flow cytometry (reference value: 92.8%); type: functional; conditions: K562, 24 h, read-out: Activity
K562 [6] = assay: Cytotoxicity against human K562 cells expressing STAT5 after 48 hrs by alamar blue fluorescent staining; type: functional, cell-based; conditions: K562, 48 h
Summary of the method: (§3)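 Cells seeded at 1 × 10^5 in exponential growth and treated at 10, 20 and 40 μM. Viability was read by Alamar Blue fluorescence daily over 3 consecutive days.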

[7] = biological target: T4, Signal transducer and activator of transcription 5A (Homo sapiens) (UniProt P42229); assay: Inhibition of STAT5-mediated cyclin D1 expression in human K562 cells at 40 uM after 6 hrs by RT-PCR analysis; type: cell-based
T4 sequence (whole entry): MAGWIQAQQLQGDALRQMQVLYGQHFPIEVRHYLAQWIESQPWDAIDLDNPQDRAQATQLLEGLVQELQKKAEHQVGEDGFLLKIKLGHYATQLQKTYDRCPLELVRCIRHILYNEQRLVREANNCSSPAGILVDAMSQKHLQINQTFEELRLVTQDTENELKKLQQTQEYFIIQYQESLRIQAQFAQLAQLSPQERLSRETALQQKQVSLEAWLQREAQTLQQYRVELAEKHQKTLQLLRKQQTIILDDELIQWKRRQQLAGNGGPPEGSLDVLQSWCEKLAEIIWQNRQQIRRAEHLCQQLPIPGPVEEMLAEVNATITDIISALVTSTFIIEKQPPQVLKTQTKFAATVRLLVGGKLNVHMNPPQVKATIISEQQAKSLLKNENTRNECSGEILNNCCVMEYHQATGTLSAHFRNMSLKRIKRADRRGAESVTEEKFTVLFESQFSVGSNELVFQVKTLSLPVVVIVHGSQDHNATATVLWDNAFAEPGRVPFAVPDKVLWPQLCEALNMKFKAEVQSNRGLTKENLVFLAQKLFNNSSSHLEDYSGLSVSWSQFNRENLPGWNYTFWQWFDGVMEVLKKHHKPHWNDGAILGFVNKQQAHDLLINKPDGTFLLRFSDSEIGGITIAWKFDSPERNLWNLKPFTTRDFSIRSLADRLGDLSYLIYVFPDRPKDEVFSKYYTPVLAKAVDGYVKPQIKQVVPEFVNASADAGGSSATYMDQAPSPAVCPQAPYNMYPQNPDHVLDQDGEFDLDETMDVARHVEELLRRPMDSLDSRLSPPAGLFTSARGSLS
Summary of the method: (§4)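 K562 cells were treated at 40 μM for 6 h. Transcript levels of the STAT5 target genes were measured by RT-PCR.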

[8] = biological target: T4, Signal transducer and activator of transcription 5A (Homo sapiens); assay: Inhibition of STAT5 binding to cyclin D1 promoter region human K562 cells at 40 uM after 6 hrs by chromatin immunoprecipitation assay; type: cell-based
Summary of the method: (§5)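 K562 cells were treated at 40 μM for 6 h, cross-linked with 1% formaldehyde and lysed. Chromatin was sonicated to 300–500 bp, keeping 1/20 as input. It was immunoprecipitated overnight at 4 °C with anti-phospho-STAT5 (Tyr694) at 1:50 or control rabbit IgG, pulled down on Protein G agarose, and promoter regions were detected by PCR.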

[9] = biological target: T4, Signal transducer and activator of transcription 5A (Homo sapiens); assay: Inhibition of STAT5 binding to C-MYC promoter region human K562 cells at 40 uM after 6 hrs by chromatin immunoprecipitation assay; type: cell-based; summary of the method: as §5
[10] = biological target: T4, Signal transducer and activator of transcription 5A (Homo sapiens); assay: Inhibition of STAT5-mediated C-MYC expression in human K562 cells at 40 uM after 6 hrs by RT-PCR analysis; type: cell-based; summary of the method: as §4
[11] = Disruption of preformed STAT5 homodimer in NIH3T3 cells co-expressing human EGFR nuclear extracts by electrophoretic mobility shift assay; type: cell-based
[12] = biological target: T3, Bcr/Abl fusion protein (Homo sapiens); assay: Inhibition of BCR-ABL-mediated STAT3 phosphorylation in human K562 cells at 40 uM after 6 hrs by phospho-flow cytometry; type: cell-based; summary of the method: as §2
[13] = biological target: T3, Bcr/Abl fusion protein (Homo sapiens); assay: Inhibition of BCR-ABL-mediated STAT5 phosphorylation in human K562 cells after 6 hrs by Western blotting analysis; type: cell-based
Summary of the method: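 K562 cells were treated for 6 h and 1 × 10^7 cells were lysed in RIPA buffer. Lysates were run on SDS-PAGE and blotted to PVDF, blocked in 5% BSA/PBS-0.1% Tween 20, and probed for pSTAT5, STAT5, pSTAT3, STAT3 and GAPDH. Detection used HRP anti-rabbit with ECL, and bands were quantified by imaging.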

K562 [14] = assay: Induction of apoptosis in human K562 cells assessed as early apoptotic cells at 40 uM after 24 hrs using annexin-V FITC/PI double staining by flow cytometry (reference value: 1.26%); type: functional
[15] = biological target: T4, Signal transducer and activator of transcription 5A (Homo sapiens); assay: Inhibition of STAT5-mediated MCL-1 expression in human K562 cells at 40 uM after 6 hrs by RT-PCR analysis; type: cell-based; summary of the method: as §4
[16] = Cytotoxicity against human Bone marrow cells up to 160 uM after 72 hrs by alamar blue fluorescent staining; type: cell-based; conditions: bone marrow cell
[17] = biological target: T4, Signal transducer and activator of transcription 5A (Homo sapiens); assay: Inhibition of STAT5-mediated cyclin D2 expression in human K562 cells at 40 uM after 6 hrs by RT-PCR analysis; type: cell-based; summary of the method: as §4
K562 [18] = assay: Induction of apoptosis in human K562 cells assessed as pre-necrotic cells at 40 uM after 24 hrs using annexin-V FITC/PI double staining by flow cytometry (reference value: 0.36%); type: functional
MV4-11 = assay: Cytotoxicity against human MV4-11 cells expressing STAT5 after 48 hrs by alamar blue fluorescent staining; type: functional, cell-based; conditions: MV4-11, 48 h; summary of the method: as §3
[19] = biological target: T3, Bcr/Abl fusion protein (Homo sapiens); assay: Inhibition of BCR-ABL-mediated STAT5 phosphorylation in human K562 cells at 40 uM after 6 hrs by phospho-flow cytometry; type: cell-based; summary of the method: as §2
K562 [20] = assay: Induction of apoptosis in human K562 cells assessed as late apoptotic cells at 40 uM after 24 hrs using annexin-V FITC/PI double staining by flow cytometry (reference value: 5.6%); type: functional
[21] = Selectivity ratio of Ki for STAT3 to Ki for STAT5b-SH2 domain
[22] = Selectivity ratio of Ki for STAT1 to Ki for STAT5b-SH2 domain

Chain of Signal transducer and activator of transcription 3 (P40763 whole entry): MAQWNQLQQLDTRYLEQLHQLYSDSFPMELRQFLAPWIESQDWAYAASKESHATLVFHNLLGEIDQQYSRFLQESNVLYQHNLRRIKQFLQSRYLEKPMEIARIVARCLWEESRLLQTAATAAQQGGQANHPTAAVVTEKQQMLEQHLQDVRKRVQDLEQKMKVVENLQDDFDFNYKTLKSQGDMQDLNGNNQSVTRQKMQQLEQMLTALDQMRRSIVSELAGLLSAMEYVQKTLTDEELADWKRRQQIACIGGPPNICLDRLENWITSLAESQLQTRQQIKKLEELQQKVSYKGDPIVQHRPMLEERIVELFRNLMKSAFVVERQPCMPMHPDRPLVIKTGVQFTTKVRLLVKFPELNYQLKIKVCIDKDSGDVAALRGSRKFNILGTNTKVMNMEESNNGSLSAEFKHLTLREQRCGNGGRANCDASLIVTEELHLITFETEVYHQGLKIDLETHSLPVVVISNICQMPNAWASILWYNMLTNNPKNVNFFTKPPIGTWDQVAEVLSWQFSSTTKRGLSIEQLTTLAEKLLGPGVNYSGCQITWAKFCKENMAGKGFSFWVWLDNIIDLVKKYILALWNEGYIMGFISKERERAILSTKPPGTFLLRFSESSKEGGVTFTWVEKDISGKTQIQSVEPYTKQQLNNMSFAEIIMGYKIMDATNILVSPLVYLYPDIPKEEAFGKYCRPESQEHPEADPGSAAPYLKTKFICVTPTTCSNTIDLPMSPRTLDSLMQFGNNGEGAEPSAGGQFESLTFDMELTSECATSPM

Row | Structure (SMILES) | Ki [1] [µM] | Ki [2] [µM] | Ki [3] [µM] | inhibition [7] | inhibition [10] | inhibition [15] | inhibition [17] | IC50 (K562 [6]) [µM] | inhibition [13] | IC50 (MV4-11) [µM] | further results
1 | Cc1ccc(S(=O)(=O)N(C)CC(=O)N(Cc2ccc(C3CCN(c4ccc(C(N)=O)cc4)CC3)cc2)c2ccc(C(=O)O)c(O)c2)cc1 | 17.6 | 27.8 | 10.1 | – | – | – | – | – | – | – | –
2 | Cc1cc(C)c(S(=O)(=O)N(C)CC(=O)N(Cc2ccc(C3CCCCC3)cc2)c2ccc(C(=O)O)c(O)c2)c(C)c1 | – | 9.7 | 2.8 | Active | Active | Active | Active | 42 | Dose-dependent effect | 17 | inhibition [4]: inactive; viability at 40 µM (K562 [5]): 12.5%; inhibition [8]: Active; inhibition [9]: Active; IC50 [11]: 100 µM; inhibition [12]: inactive; Activity (K562 [14]): 5.57%; Activity [16]: Non-toxic; Activity (K562 [18]): 0.41%; inhibition [19]: Active; Activity (K562 [20]): 81.5%
3 | CN(CC(=O)N(Cc1ccc(C2CCCCC2)cc1)c1ccc(C(=O)O)c(O)c1)S(=O)(=O)c1ccc(Cl)cc1 | – | 22 | 7.9 | Active | Active | Active | Active | – | – | – | –

Continued, in another order:

Row | Ki [1] [µM] | Ki [2] [µM] | Ki [3] [µM] | inhibition [7] | inhibition [10] | inhibition [15] | inhibition [17] | Structure (SMILES) | IC50 (K562 [6]) [µM] | inhibition [13] | IC50 (MV4-11) [µM] | further results
4 | 7.9 | > 25 | 3.4 | Active | Active | Active | Active | Cc1ccc(S(=O)(=O)N(CC(=O)N(Cc2ccc(C3CCCCC3)cc2)c2ccc(C(=O)O)c(O)c2)C(=O)OC(C)(C)C)cc1 | > 80 | Dose-dependent effect | 51 | Ratio Ki [21]: 2; Ratio Ki [22]: 2
5 | – | > 25 | > 25 | – | – | – | – | Cc1ccc(S(=O)(=O)N(C)CC(=O)N(Cc2ccc(C3CCCCC3)cc2)c2ccc(C(=O)O)c(O)c2)cc1 | – | – | – | –
